How the values were obtained:
Assay type in all cases: functional
[1] = test system: Paracentrotus lividus; experiment: Antimitotic activity against Paracentrotus lividus embryo assessed as cleavage alteration measured at 2.5 hrs post fertilization by light microscopy
Outline: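 Sea urchin eggs were fertilized with diluted sperm and cultured at room temperature in filtered seawater with paddle agitation (60 rpm), at up to 2000 embryos/mL. The effective threshold concentration causing cleavage alteration, death before hatching or full mitotic arrest was scored in duplicate.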

[2] = test system: NCI-H23; experiment: Cytotoxicity against human NCI-H23 cells assessed as cell growth at 0.01 uM incubated for 48 hrs by sulforhodamine B assay relative to control; conditions: NCI-H23, 48 h, read-out: Activity
[3] = test system: KM12; experiment: Cytotoxicity against human KM12 cells assessed as cell growth at 0.01 uM incubated for 48 hrs by sulforhodamine B assay relative to control; conditions: KM12, 48 h, read-out: Activity
[4] = test system: U-251; experiment: Cytotoxicity against human U251 cells assessed as cell growth at 0.01 uM incubated for 48 hrs by sulforhodamine B assay relative to control; conditions: U-251, 48 h, read-out: Activity
[5] = test system: UO-31; experiment: Cytotoxicity against human UO31 cells assessed as cell growth at 0.01 uM incubated for 48 hrs by sulforhodamine B assay relative to control; conditions: UO-31, 48 h, read-out: Activity
[6] = test system: MDA-MB-231; experiment: Cytotoxicity against human MDA-MB-231 cells assessed as cell growth at 0.01 uM incubated for 48 hrs by sulforhodamine B assay relative to control; conditions: MDA-MB-231, 48 h, read-out: Activity
[7] = test system: CCRF-CEM; experiment: Cytotoxicity against human CCRF-CEM cells assessed as cell growth at 0.1 uM incubated for 48 hrs by sulforhodamine B assay relative to control; conditions: read-out: Activity
[8] = test system: SF-295; experiment: Cytotoxicity against human SF295 cells assessed as cell growth at 0.1 uM incubated for 48 hrs by sulforhodamine B assay relative to control; conditions: SF-295, 48 h, read-out: Activity
[9] = test system: MCF7; experiment: Cytotoxicity against human MCF7 cells assessed as cell growth at 0.1 uM incubated for 48 hrs by sulforhodamine B assay relative to control; conditions: MCF7, 48 h, read-out: Activity
[10] = test system: NCI-H322M; experiment: Cytotoxicity against human NCI-H322M cells assessed as cell growth at 1 uM incubated for 48 hrs by sulforhodamine B assay relative to control; conditions: read-out: Activity
[11] = test system: HCC 2998; experiment: Cytotoxicity against human HCC2998 cells assessed as cell growth at 1 uM incubated for 48 hrs by sulforhodamine B assay relative to control; conditions: HCC 2998, 48 h, read-out: Activity
[12] = test system: SNB-75; experiment: Cytotoxicity against human SNB75 cells assessed as cell growth at 1 uM incubated for 48 hrs by sulforhodamine B assay relative to control; conditions: SNB-75, 48 h, read-out: Activity
[13] = test system: U-251; experiment: Cytotoxicity against human U251 cells assessed as cell growth at 1 uM incubated for 48 hrs by sulforhodamine B assay relative to control; conditions: U-251, 48 h, read-out: Activity
[14] = test system: 786-0; experiment: Cytotoxicity against human 786-0 cells assessed as cell growth at 1 uM incubated for 48 hrs by sulforhodamine B assay relative to control; conditions: 786-0, 48 h, read-out: Activity
[15] = test system: MCF7; experiment: Cytotoxicity against human MCF7 cells assessed as cell growth at 1 uM incubated for 48 hrs by sulforhodamine B assay relative to control; conditions: MCF7, 48 h, read-out: Activity
[16] = test system: HOP-62; experiment: Cytotoxicity against human HOP62 cells assessed as cell growth at 10 uM incubated for 48 hrs by sulforhodamine B assay relative to control; conditions: HOP-62, 48 h, read-out: Activity
[17] = test system: NCI-H23; experiment: Cytotoxicity against human NCI-H23 cells assessed as cell growth at 10 uM incubated for 48 hrs by sulforhodamine B assay relative to control; conditions: NCI-H23, 48 h, read-out: Activity
[18] = test system: NCI-H460; experiment: Cytotoxicity against human NCI-H460 cells assessed as cell growth at 10 uM incubated for 48 hrs by sulforhodamine B assay relative to control; conditions: NCI-H460, 48 h, read-out: Activity
[19] = test system: KM12; experiment: Cytotoxicity against human KM12 cells assessed as cell growth at 10 uM incubated for 48 hrs by sulforhodamine B assay relative to control; conditions: KM12, 48 h, read-out: Activity
[20] = test system: SW-620; experiment: Cytotoxicity against human SW620 cells assessed as cell growth at 10 uM incubated for 48 hrs by sulforhodamine B assay relative to control; conditions: SW-620, 48 h, read-out: Activity
[21] = test system: SF-295; experiment: Cytotoxicity against human SF295 cells assessed as cell growth at 10 uM incubated for 48 hrs by sulforhodamine B assay relative to control; conditions: SF-295, 48 h, read-out: Activity
[22] = test system: SF-539; experiment: Cytotoxicity against human SF539 cells assessed as cell growth at 10 uM incubated for 48 hrs by sulforhodamine B assay relative to control; conditions: SF-539, 48 h, read-out: Activity
[23] = test system: SK-OV-3; experiment: Cytotoxicity against human SKOV3 cells assessed as cell growth at 10 uM incubated for 48 hrs by sulforhodamine B assay relative to control; conditions: SK-OV-3, 48 h, read-out: Activity
[24] = test system: NCI-H322M; experiment: Cytotoxicity against human NCI-H322M cells assessed as cell growth at 100 uM incubated for 48 hrs by sulforhodamine B assay relative to control; conditions: read-out: Activity
[25] = test system: IGROV-1; experiment: Cytotoxicity against human IGROV1 cells assessed as cell growth at 100 uM incubated for 48 hrs by sulforhodamine B assay relative to control; conditions: IGROV-1, 48 h, read-out: Activity
[26] = test system: SK-OV-3; experiment: Cytotoxicity against human SKOV3 cells assessed as cell growth at 100 uM incubated for 48 hrs by sulforhodamine B assay relative to control; conditions: SK-OV-3, 48 h, read-out: Activity
[27] = test system: NCI-H322M; experiment: Cytotoxicity against human NCI-H322M cells incubated for 48 hrs by sulforhodamine B assay
[28] = test system: SF-295; experiment: Cytotoxicity against human SF295 cells incubated for 48 hrs by sulforhodamine B assay; conditions: SF-295, 48 h
[29] = test system: UACC-62; experiment: Cytotoxicity against human UACC62 cells incubated for 48 hrs by sulforhodamine B assay; conditions: UACC-62, 48 h
[30] = test system: 786-0; experiment: Cytotoxicity against human 786-0 cells incubated for 48 hrs by sulforhodamine B assay; conditions: 786-0, 48 h
[31] = test system: PC-3; experiment: Cytotoxicity against human PC3 cells incubated for 48 hrs by sulforhodamine B assay; conditions: PC-3, 48 h

COc1ccc(-c2nocc2-c2cc(OC)c(OC)c(OC)c2)cc1
EC [1]: 0.01 µM | growth at 0.01 µM [2]: 94% | growth at 0.01 µM [3]: 92% | growth at 0.01 µM [4]: 99% | growth at 0.01 µM [5]: 90% | growth at 0.01 µM [6]: 98% | growth at 0.1 µM [7]: 90% | growth at 0.1 µM [8]: 36% | growth at 0.1 µM [9]: 27% | growth at 1 µM [10]: 46% | growth at 1 µM [11]: 40% | growth at 1 µM [12]: 4% | growth at 1 µM [13]: 22% | growth at 1 µM [14]: 37% | growth at 1 µM [15]: 19% | growth at 10 µM [16]: 35% | growth at 10 µM [17]: 19% | growth at 10 µM [18]: 4% | growth at 10 µM [19]: 6% | growth at 10 µM [20]: 19% | growth at 10 µM [21]: 5% | growth at 10 µM [22]: 2% | growth at 10 µM [23]: 32% | growth at 100 µM [24]: 18% | growth at 100 µM [25]: 2% | growth at 100 µM [26]: 5% | GI50 ([27]; read-out: GI50): 0.737 µM | LC50 ([27]; read-out: LC50): > 100 µM | TGI ([27]; read-out: TGI): > 100 µM | GI50 ([27]; read-out: pGI50 (converted)): 0.741 µM | LC50 ([27]; read-out: pLC50 (converted)): > 100 µM | TGI ([27]; read-out: pTGI): > 100 µM | GI50 ([28]; read-out: GI50): 0.0505 µM | CC50 ([28]; read-out: LC50 (the source's name)): > 100 µM | TGI ([28]; read-out: TGI): 13.1 µM | GI50 ([28]; read-out: pGI50 (converted)): 0.0501 µM | CC50 ([28]; read-out: pLC50 (the source's name) (converted)): > 100 µM | TGI ([28]; read-out: pTGI (converted)): 13.2 µM | GI50 ([29]; read-out: GI50): 0.0557 µM | LC50 (concentration killing 50% of cells) ([29]; read-out: LC50): > 100 µM | TGI ([29]; read-out: TGI): 12.9 µM | GI50 ([29]; read-out: pGI50 (converted)): 0.0562 µM | LC50 (concentration killing 50% of cells) ([29]; read-out: pLC50 (converted)): > 100 µM | TGI ([29]; read-out: pTGI (converted)): 12.9 µM | GI50 ([30]; read-out: GI50): 0.174 µM | LC50 ([30]; read-out: LC50): > 100 µM | TGI ([30]; read-out: TGI): 38.6 µM | GI50 ([30]; read-out: pGI50 (converted)): 0.174 µM | LC50 ([30]; read-out: pLC50 (converted)): > 100 µM | TGI ([30]; read-out: pTGI (converted)): 38.9 µM | GI50 ([31]; read-out: GI50): 0.0671 µM | LC50 (concentration killing 50% of cells) ([31]; read-out: LC50): > 100 µM | TGI ([31]; read-out: TGI): 42.5 µM | GI50 ([31]; read-out: pGI50 (converted)): 0.0676 µM | LC50 (concentration killing 50% of cells) ([31]; read-out: pLC50 (converted)): > 100 µM | TGI ([31]; read-out: pTGI (converted)): 42.7 µM
